RAM network inh: blocks the yeast RAM network | S. cerevisiae dse1pr::URA3 reporter, 5-FOA growth OD615, 2 d; analog-sensitive cbk1-as2 kinase mutant strain | inhibition, % at 50 µM | 1.8% of 190,000 active;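 active = inhibition above a set limit, 3 SD over mean compound inhibition, cut at about 8.4% in these data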;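 note: 0% = DMSO-only wells with no growth and 100% = 10 µM 1-NA-PP1 full growth; inhibition rescues growth on 5-FOA so higher OD means more RAM inhibition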
NCF1 inh: p47phox (human) inhibition | P14598 | 0.53% of 220,000 active | p47phox/p22phox peptide binding, fluorescence polarization, 2 h | inhibition, % at 24.7 µM;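 active = inhibition above about 30%, limit read from the data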;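 note: 0% = p47phox with labelled peptide and 100% = labelled peptide alone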
Target sequence (P14598 whole entry, looked up): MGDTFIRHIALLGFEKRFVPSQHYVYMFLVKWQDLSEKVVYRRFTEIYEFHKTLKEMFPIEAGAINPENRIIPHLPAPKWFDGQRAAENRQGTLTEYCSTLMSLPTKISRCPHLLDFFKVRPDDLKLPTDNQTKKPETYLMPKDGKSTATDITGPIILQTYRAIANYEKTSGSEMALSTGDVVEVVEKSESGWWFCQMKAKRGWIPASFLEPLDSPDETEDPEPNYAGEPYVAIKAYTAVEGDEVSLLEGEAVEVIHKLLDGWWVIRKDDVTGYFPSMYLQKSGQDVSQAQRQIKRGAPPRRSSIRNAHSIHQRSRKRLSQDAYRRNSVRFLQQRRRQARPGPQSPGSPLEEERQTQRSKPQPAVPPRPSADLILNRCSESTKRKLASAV
Dynein cargo inh: dynein cargo transport inhibition | 0.47% of 220,000 active | z-score, hits read low | AID 1381 | 3617.4 mouse cells, GR-EGFP nuclear translocation imaging; test concentration mostly 20 µM; stimulated with dexamethasone, 1 µM; stronger effect = lower value;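 active = plate z-score of nuclear minus cytoplasmic receptor signal below a set negative limit, without overly bright fluorescence or cell loss, cut at about -3.5 in these data, passing the limit was not always enough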;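 note: z-score of nuclear minus cytoplasmic ring GR-EGFP intensity difference per well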
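Medium: Induction medium lacking tetracycline, stripped serum | Probe or stimulus: 1.0 µM final dexamethasone stimulus | Schedule: 48 h induction, then 1 h compound, then 30 min agonist, 37 °C | Signal: Automated 10x imaging of fixed Hoechst-stained cells | Evaluation: Per-cell GR-EGFP intensity, nucleus versus surrounding cytoplasmic ring, well-averaged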
p-CIP stab down: compounds decreasing mouse p/CIP protein stability. F442A p/CIP-EGFP cells, EGFP fluorescence, 16 h. AID 1984. decrease of EGFP signal, % at 10 µM. 0.01% of 290,000 active. Q05BA5;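 active = EGFP signal decrease of at least 30% at 10 µM or well 3 SD below plate mean, unless failing retest; inactive = the rest, including hits failing retest or dose response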
RAM 5-FOA: RAM network inhibition, efflux-deficient strain | 1,200 tested, under 10 active | shares compounds with RAM network inh | max inhibition, % | AID 1305 | S. cerevisiae efflux-deficient reporter strain, 5-FOA growth OD615, 2 days; call rule not given here;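 note: plate controls were vehicle for no effect and reference inhibitor for full effect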
An asterisk follows results filed as active; . = no result shown. This is a sample that favours compounds with a hit; in the whole collection about 1.9% have one here.

SMILES | RAM network inh | NCF1 inh | Dynein cargo inh | p-CIP stab down | RAM 5-FOA
COc1ccc(/C(C)=N/NC(=O)CN(c2ccc(OC)cc2)S(=O)(=O)c2ccccc2)cc1 | . | . | . | 6 | .
CCOC(=O)c1ccc(NC(=S)NC(=O)COc2ccccc2)cc1 | 11* | 0 | -0.094 | -2 | 2
CC1=C(C(=O)OCCBr)C(c2cccc3ccccc23)NC(=O)N1 (stereo not drawn) | . | . | . | -11 | .
FC(F)Sc1ccc(NC(=S)NC(c2ccccc2)c2ccccc2)cc1 | 19* | -3 | -1.3 | 3 | 4
CCOc1ccc(N(CC(=O)N2CCN(C(=O)CN(c3ccc(OCC)cc3)S(C)(=O)=O)CC2)S(C)(=O)=O)cc1 | . | . | . | 4 | .
COn1c(SCc2ccccc2)nc2ccccc2c1=O | 12* | 6 | 0.0085 | 4 | 5
CCCSc1nc(C)c2cc(C)cc(C)c2n1 | 0 | -4 | 1.8 | -9 | .
O=C(NC(=S)Nc1ccc(Oc2ccc(Cl)cc2)cc1)c1ccccc1 | 17* | -16 | 0.42 | -6 | 4
CCn1c(=O)cc(OCC(=O)NCCc2cccc(C)c2)c2ccccc21 | 4 | 2 | -0.95 | 3 | .
Cc1ccc(-n2ncc3c(=O)[nH]c(SCC(=O)N4CCN(c5ccccc5)CC4)nc32)cc1 | 7 | -16 | 0.39 | 2 | .
CC(C)CCOc1ncnc2c1sc1nc3c(cc12)CSC(C)(C)C3 | 13* | -22 | -0.58 | -11 | 3
CC(=O)c1ccc(NC(=S)NC2CCCC(C)C2C)cc1 (stereo not drawn) | 20* | -13 | 0.21 | -5 | 2
O=S(=O)(c1ccccc1)n1nc(-c2ccccc2)nc1NCc1ccco1 | 16* | -9 | 1.5 | 10 | 6
COc1ccccc1OCC(=O)Nc1ccc(CSc2ccccc2)cc1C | 18* | -4 | 0.89 | -6 | 3
O=C(Nc1cc(Cl)ccc1N1CCCCC1)c1cccs1 | 4 | -12 | -0.48 | 4 | .
COC(=O)c1sccc1-c1ccc(/C=N/OCc2c(Cl)cccc2Cl)o1 | 18* | -6 | -0.63 | -2 | 3
O=C(COc1ccc([N+](=O)[O-])cc1)Nc1ccc(NC(=O)c2ccccc2)cc1 | . | . | . | 4 | .
COc1ccccc1NC(=O)CSc1nnc(-c2ccco2)n1Cc1ccco1 | 2 | 13 | -0.74 | -12 | .
COc1cc(C2c3c(oc4ccccc4c3=O)C(=O)N2Cc2ccco2)ccc1O (stereo not drawn) | 4 | -12 | -0.59 | -13 | .
Cc1cc(NC(=O)COC(=O)C(Nc2ccc(C(F)(F)F)cc2Cl)C(C)C)no1 (stereo not drawn) | 13* | -5 | -0.49 | -17 | 6
O=C(Nc1nc2ccccc2n1CCN1CCOCC1)c1ccccc1 | . | . | . | 5 | .
CN(c1ccc(C(=O)NCCSCc2ccc(Cl)cc2)cc1)S(=O)(=O)c1ccccc1 | 20* | -5 | -0.64 | -17 | 3
N#CC(Nc1ccccc1)c1ccccc1OCc1ccccc1 (stereo not drawn) | 14* | -6 | -1.3 | -8 | 1
O=C(COc1ccc(Cl)cc1)N(Cc1ccccc1)c1nc(-c2ccccc2)cs1 | 1 | -40 | 0.019 | -1 | .
O=C(OC(c1ccc(NS(=O)(=O)c2ccccc2)cc1)(C(F)(F)F)C(F)(F)F)c1ccccc1 | 13* | -11 | 0.087 | -19 | 2
SMILES | RAM network inh | NCF1 inh | Dynein cargo inh | p-CIP stab down | RAM 5-FOA
O=C(C1CC1)N(Cc1ccco1)c1nc(-c2ccccc2)cs1 | 12* | -46 | 1.9 | -2 | 3
[2H]c1c([2H])c([2H])c(-c2nc(N3CCCCCC3)sc2C(=O)c2ccccc2)c([2H])c1[2H] | 13* | -7 | -1.1 | 5 | 3
Cc1ccc(-n2c(SCC(=O)Nc3cccc(S(=O)(=O)NC4=NCCCCC4)c3)nc3ccccc3c2=O)cc1C | 12* | -2 | 0.26 | -6 | 2
COc1nc2ccc(C)cc2cc1-c1noc(-c2ccccc2)n1 | 12* | -27 | -0.55 | -2 | 3
COc1cc(CC(NC(C)=O)C(=O)NC2CCN(c3c(Cc4ccccc4)c(C)nc4ncnn34)CC2)cc(OC)c1 (stereo not drawn) | 14* | -4 | -0.024 | -6 | 3
Cc1cccc2cc(C#N)c(NCc3ccccc3)nc12 | 7 | -7 | -0.37 | 16 | .
O=C(CN(C(=O)CSc1nnc(COc2ccccc2)o1)c1ccc(F)cc1)NC1CCCCC1 | 6 | 1 | -0.57 | -11 | .
C/C=C(/C)C(=O)OC(C)(C)[C@@H]1Cc2c(ccc3ccc(=O)oc23)O1 | 2 | -2 | -0.038 | 0 | .
CCOC(=O)C1=C(Cc2ccc(F)cc2)C(=O)c2ccccc2C1=O | 6 | 1 | -1.7 | -41 | .
CCOC(=O)C1=C(CSc2nc(-c3ccccc3)ccc2C#N)OC(N)=C(C#N)C1c1ccc(OC)cc1 (stereo not drawn) | 19* | -158 | -3.4 | -57 | 4
C=CCn1c(SCc2cc(C(C)=O)ccc2OCC)nc2ccccc2c1=O | 16* | -51 | -0.41 | 2 | 3
O=[N+]([O-])c1ccc(COc2cccc(CNc3ccc(Br)cc3)c2)cc1 | 14* | 4 | 0.48 | -3 | 2
Cc1cc(C(=O)CSc2n[nH]c(N)n2)c(C)n1-c1ccc2c(c1)OCO2 | 0 | -9 | -1.2 | 6 | .
O=C(Nc1ccc2oc(-c3ccncc3)nc2c1)c1c(F)c(F)c(F)c(F)c1F | 6 | -21 | 0.46 | 3 | .
COc1cccc(C(=O)Nn2cnnc2)c1OC | . | . | . | -1 | .
COc1ccccc1NC(=O)c1ccc(NC(=O)COC(=O)CCC2CCCC2)cc1 | 14* | -12 | 0.83 | -17 | 3
CSc1ccc(C(=O)/C=C/c2ccc(N)cc2)cc1 | 1 | -13 | -1.8 | -16 | .
Cc1cccc(NC(=O)/C(C#N)=C/c2ccc(Sc3ccccc3)o2)c1C | 14* | -17 | 0.98 | 5 | 9
O=C(CSc1ncccn1)NN=C1CCCCCC1 | 0 | -6 | -0.71 | 8 | .
COC(=O)c1cc(S(=O)(=O)N(C)C2CCCCC2)c[nH]1 | . | . | . | -4 | .
Cc1ccc(S(=O)(=O)NCc2ccc3c(c2)cc(C)n3C)cc1 | 12* | 0 | 1.1 | 2 | 3
CCN(Cc1ccccc1)C(=O)CCS(=O)(=O)c1ccc2c(c1)NC(=O)CO2 | . | . | . | -5 | .
CCOC(=O)C1=C(c2ccccc2)N=c2s/c(=C\c3cc(OC)c(OC)c(OC)c3)c(=O)n2C1c1cccs1 (stereo not drawn) | 12* | -21 | -0.23 | -25 | 4
COc1ccc(C(=O)Nc2ccc(C)c(S(=O)(=O)N3CCCCCC3)c2)cc1 | 7 | . | 0.068 | 1 | .
CC(C)(CNC(=O)/C=C/c1ccc(F)cc1)CNC(=O)/C=C/c1ccc(F)cc1 | 2 | -12 | -0.1 | -15 | .
Cc1[nH]n(-c2ncc(-c3ccccc3)s2)c(=O)c1C(c1ccc(Cl)cc1)C(C#N)C#N (stereo not drawn) | 12* | -45 | -3.5 | 0 | 5
O=Cc1cn(-c2ccccc2)nc1-c1ccccc1 | . | . | . | 5 | .
CCCC(=O)C1=C(O)C(C(=O)OC)C(C)(C)CC1=Nc1cccc2ccccc12 (stereo not drawn) | 12* | -1 | 0.21 | -3 | 4
CSc1nc(-c2ccccc2)nn1S(=O)(=O)c1ccccc1 | -1 | 0 | 0.38 | 1 | .
CCN(CC(=O)NCc1ccc(F)cc1)C(=O)/C=C/c1ccc(S(=O)(=O)N(CC)CC)cc1 | . | . | . | 3 | .
